An excerpt weighted towards active compounds, which were near 1.5% of everything screened.
CASP6 VEID inh: blocks human caspase-6 cleavage activity; P55212; purified caspase-6, Z-VEID-R110 cleavage fluorescence; inhibition, % at 12.5 µM; 0.53% of 350,000 active; AID 686996;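 active means mean inhibition across replicates at least about 35%, with every replicate also reaching that limit, limit read from the data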
Target sequence (P55212 24-179 limits assumed): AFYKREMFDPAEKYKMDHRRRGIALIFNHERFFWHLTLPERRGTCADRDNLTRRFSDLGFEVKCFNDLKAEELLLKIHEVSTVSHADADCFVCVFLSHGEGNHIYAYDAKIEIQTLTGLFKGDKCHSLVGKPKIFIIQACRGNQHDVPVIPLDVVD
Target sequence (P55212 194-293 limits assumed): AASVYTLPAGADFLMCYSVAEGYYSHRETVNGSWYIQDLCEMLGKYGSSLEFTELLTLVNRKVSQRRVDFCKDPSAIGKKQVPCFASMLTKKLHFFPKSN
DNMT1 block: blocks human DNA methyltransferase DNMT1. AID 588458. DNMT1 molecular beacon, Hinp1I cleavage, fluorescence. 0.83% of 360,000 active. inhibition (reported as % activation of signal), % at 10 µM. P26358
HCV NS3 hel inh: blocks Hepatitis C virus NS3 helicase unwinding; NS3 helicase DNA unwinding, Cy5 molecular beacon fluorescence; 0.56% of 290,000 active; inhibition, % at 10.9 µM; AID 1800;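 active means inhibition above the mean of all tested compounds plus 3 SD, set per campaign, cut at about 35% in these data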
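test system = hepatitis C virus NS3 helicase domain fragment enzyme | reagent = annealed dual-labelled DNA beacon duplex, ATP-started | times = 1 h at 25 °C | detection = Cy5 fluorescence, 0 and 60 min reads | read-out basis = percent inhibition from t60/t0 fluorescence ratio | control set = DMSO and thioflavine S | replication = one well per compound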
NSD2 HMT inh: blocks human histone methyltransferase NSD2; O96028; NSD2 peptide methylation, AlphaScreen, 120 min; inhibition, % at 12.5 µM; 0.54% of 310,000 active; AID 743445
NS3 helicase cf: confirmation of Hepatitis C virus NS3 helicase inhibitors; shares compounds with HCV NS3 hel inh; NS3 helicase DNA unwinding, Cy5 molecular beacon fluorescence; inhibition, % at 10.9 µM; 31% of 1,600 active; AID 1943;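 active means inhibition above the mean of all tested compounds plus 3 SD, cutoff set per campaign, cut at about 36% in these data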
DNA FID counter: displaces DNA intercalator in HCV helicase counter-screen; AID 1945; shares compounds with HCV NS3 hel inh; DNA fluorescent intercalator displacement, fluorescence; 4% of 1,600 active; inhibition, % at 7.9 µM; in the data active means inhibition above about 37%;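 further: higher means more displacement of ethidium bromide from the DNA hairpin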
FID counter DR: DNA intercalator displacement in dose response. shares compounds with HCV NS3 hel inh. fluorescent intercalator displacement from DNA, fluorescence. IC50, µM. 120 tested, under 10 active. AID 2172; call rule not given here
Large screens that a line does not name were inactive (follow-up assays come after a bar, where shown). Unless noted, no stated cut-off is given here; in the data, active means inhibition above about 50%; inactive means the rest.

COc1cc(C2C(C(=O)c3ccc(C)o3)=C(O)C(=O)N2c2cc(C)on2)ccc1OCc1ccccc1 (stereo not drawn)	HCV NS3 hel inh 84 | NS3 helicase cf 188 | DNA FID counter inactive | FID counter DR inactive
C[C@@H]1CN([C@H](C)CO)C(=O)Cc2cc(NS(=O)(=O)c3ccccc3)ccc2O[C@@H]1CN(C)CC1CC1	none (no result: DNMT1 block, HCV NS3 hel inh, NSD2 HMT inh)
O=C(O)c1ccc2c(c1)C1C=CCC1C(c1cc3c(cc1Br)OCO3)N2 (stereo not drawn)	none
COc1ccccc1C(=O)N1C[C@H]2[C@@H](c3ccccc31)[C@H](CO)N2C(=O)C1CCOCC1	none (no result: DNMT1 block, HCV NS3 hel inh, NSD2 HMT inh)
CC(C)(C)NC(=O)/C(=C/c1ccco1)c1ccccc1	none (no result: CASP6 VEID inh)
Cc1ccc(NC(=O)C2=C(c3ccccc3)S(=O)(=O)CCS2(=O)=O)cc1	HCV NS3 hel inh 38 | NS3 helicase cf 59 | DNA FID counter inactive | FID counter DR inactive
C=CCNC(=O)[C@@H]1[C@H]2C(=O)O[C@H](c3ccccc3)[C@H](c3ccccc3)N2[C@H](c2ccc(OCCO)cc2)[C@@]12C(=O)Nc1ccc(C#CCNC(N)=O)cc12	none (no result: DNMT1 block, HCV NS3 hel inh, NSD2 HMT inh)
O=C(O)c1cc([N+](=O)[O-])cc([N+](=O)[O-])c1N1CCN(c2cccc(C(F)(F)F)c2)CC1	HCV NS3 hel inh 42 | NS3 helicase cf 55 | DNA FID counter inactive
O=C(NCCN1CCOCC1)c1ccc([N+](=O)[O-])cc1[N+](=O)[O-]	none (no result: CASP6 VEID inh, NSD2 HMT inh)
COC(=O)c1ccc(C2C(C(=O)c3cc4ccccc4o3)=C(O)C(=O)N2c2cc(C)on2)cc1 (stereo not drawn)	HCV NS3 hel inh 51 | NS3 helicase cf 93 | DNA FID counter inactive
COc1ccccc1NC(=O)c1cc2cc(Br)ccc2cc1O	none | NS3 helicase cf 87 | DNA FID counter inactive | FID counter DR inactive
C=CCOc1ccc(Br)cc1/C=C1\NC(=S)N(C(C)=O)C1=O	HCV NS3 hel inh 40 | NS3 helicase cf inactive | DNA FID counter inactive
CNc1ccccc(C(=O)/C=C/c2ccccc2OC)c1=O	none (no result: CASP6 VEID inh)
COc1ccccc1OCC(=O)N/N=C/C=C/c1ccc([N+](=O)[O-])o1	HCV NS3 hel inh 46 | NS3 helicase cf inactive | DNA FID counter inactive
Cc1cccc(N2C(=O)C(O)=C(C(=O)c3cccs3)C2c2cccc(Oc3ccccc3)c2)n1 (stereo not drawn)	HCV NS3 hel inh 80 | NS3 helicase cf 114 | DNA FID counter inactive | FID counter DR inactive
CN1[C@H](C(=O)NC2CCCCC2)[C@@H](CO)[C@@H]2Cn3c(ccc(-c4cccc(F)c4)c3=O)[C@@H]21	none (no result: DNMT1 block, HCV NS3 hel inh, NSD2 HMT inh)
Nn1c(Cc2cccc3ccccc23)nnc1SCc1c(Cl)cccc1Cl	HCV NS3 hel inh 61 (no result: CASP6 VEID inh) | NS3 helicase cf inactive | DNA FID counter inactive
COC(=O)C1=C(O)/C(=C\c2ccc(CNS(=O)(=O)c3ccc(Cl)cc3)o2)N=C1C	CASP6 VEID inh 49, HCV NS3 hel inh 40 | NS3 helicase cf inactive | DNA FID counter inactive
CCCCn1c(N)c(N(CCC(C)C)C(=O)CCCc2nc3ccccc3s2)c(=O)[nH]c1=O	HCV NS3 hel inh 38 | NS3 helicase cf inactive | DNA FID counter inactive
CC1(C)Cc2c(C#N)c(NCCc3ccccc3)nc(-c3ccco3)c2CO1	HCV NS3 hel inh 40 (no result: CASP6 VEID inh) | NS3 helicase cf 63 | DNA FID counter inactive | FID counter DR inactive
Cc1oc2c(c(C)cc3oc(=O)c(CC(=O)N[C@H](C(=O)O)C(C)C)c(C)c32)c1C	none
CO[C@H]1CN(C)C(=O)c2cc(NC(=O)CC(F)(F)F)ccc2OC[C@@H](C)N(C(C)=O)C[C@H]1C	none (no result: DNMT1 block, HCV NS3 hel inh, NSD2 HMT inh)
O=C(Nc1ccc2c(c1)OCO2)c1cnn2c(C(F)(F)F)cc(-c3ccco3)nc12	none (no result: CASP6 VEID inh)
CC(=O)NC(c1cccc(F)c1)c1nc(-c2ccc(C)c(C)c2)cs1 (stereo not drawn)	none (no result: HCV NS3 hel inh)
CC(C)CC(=O)Nc1nnc(S(=O)(=O)N(C)Cc2ccco2)s1	HCV NS3 hel inh 55 (no result: CASP6 VEID inh) | NS3 helicase cf inactive | DNA FID counter inactive
O=C(Nc1ccccc1O)c1cc2cc(Br)ccc2oc1=O	HCV NS3 hel inh 43 | NS3 helicase cf inactive | DNA FID counter inactive
C=CCOC(=O)c1[nH]c2c(c1C)C(=O)CC(c1ccco1)C2 (stereo not drawn)	HCV NS3 hel inh 39 (no result: CASP6 VEID inh, DNMT1 block, NSD2 HMT inh) | NS3 helicase cf inactive | DNA FID counter inactive
Cc1noc(C)c1NC(=O)N(C)C[C@H]1Oc2c(NC(=O)Nc3ccc(C(F)(F)F)cc3)cccc2C(=O)N([C@@H](C)CO)C[C@H]1C	none (no result: DNMT1 block, HCV NS3 hel inh, NSD2 HMT inh)
Nc1ccc(S(=O)(=O)Nc2cnc3ccccc3n2)cc1	none (no result: NSD2 HMT inh)
COCC#Cc1ccc2c(c1)O[C@@H](CN(C)C(=O)C1CC1)[C@@H](C)CN([C@H](C)CO)S2(=O)=O	none (no result: DNMT1 block, HCV NS3 hel inh, NSD2 HMT inh)
COc1ccc(-c2csc(NC(=O)c3ccccc3Br)c2C(=O)O)cc1	HCV NS3 hel inh 41 | NS3 helicase cf 59 | DNA FID counter inactive
COc1ccccc1N1CCN(C(=O)CSc2nc(C)c(Cc3ccccc3)c(=O)[nH]2)CC1	HCV NS3 hel inh 41 (no result: CASP6 VEID inh) | NS3 helicase cf inactive | DNA FID counter inactive
COc1ccc(-c2cn(CC[C@@H]3CC[C@H](NC(=O)Nc4ccc(F)cc4)[C@H](CO)O3)nn2)cc1	none (no result: DNMT1 block, HCV NS3 hel inh, NSD2 HMT inh)
COc1ccc2c3c(n(C)c2c1)[C@@H](CO)N(C(C)=O)CC31CCN(Cc2ccccc2OC)CC1	none (no result: DNMT1 block, HCV NS3 hel inh, NSD2 HMT inh)
O=c1c2ccccc2sc2nc(C3CCCCC3)n(Cc3ccco3)c(=O)c12	HCV NS3 hel inh 40 (no result: CASP6 VEID inh) | NS3 helicase cf inactive | DNA FID counter inactive
CCCNC(=O)COC(=O)c1ccc(S(=O)(=O)N2CCCC2)cc1	HCV NS3 hel inh 50 | NS3 helicase cf inactive | DNA FID counter inactive
Cc1ccc2cc(C3CC(c4ccco4)=NN3C(=O)CCCC(=O)O)c(Cl)nc2c1 (stereo not drawn)	HCV NS3 hel inh 51 (no result: NSD2 HMT inh) | NS3 helicase cf inactive | DNA FID counter inactive
O=C(O)CN1C(=O)/C(=C/c2cccc(Cl)c2)Oc2ccccc21	HCV NS3 hel inh 54 | NS3 helicase cf 59 | DNA FID counter inactive
Cc1oc2c(c(C)cc3oc(=O)c(CC(=O)N[C@@H](CC(C)C)C(=O)O)c(C)c32)c1C	HCV NS3 hel inh 47 | NS3 helicase cf inactive | DNA FID counter inactive
C[C@@H]1CCCCO[C@H](CN(C)C(=O)c2ccccc2)[C@@H](C)CN([C@@H](C)CO)C(=O)c2cc(NC(=O)C3CCCCC3)ccc2O1	none (no result: DNMT1 block, HCV NS3 hel inh, NSD2 HMT inh)
Cc1c(C(=O)NNC(=S)Nc2ccc(S(N)(=O)=O)cc2)oc2ccccc12	HCV NS3 hel inh 38 | NS3 helicase cf inactive | DNA FID counter inactive
ClCc1csc(N/N=C/c2cccs2)n1	HCV NS3 hel inh 43 (no result: CASP6 VEID inh, DNMT1 block, NSD2 HMT inh) | NS3 helicase cf inactive | DNA FID counter inactive
Cc1cc(C(=O)N/N=C/c2ccc(O)c(O)c2O)c(C)n1-c1ccccc1	HCV NS3 hel inh 46 | NS3 helicase cf inactive | DNA FID counter inactive
CCOC(=O)c1c(NC(=O)C2C3CCC(O3)C2C(=O)O)sc(C)c1-c1ccc(F)cc1 (stereo not drawn)	HCV NS3 hel inh 55 (no result: CASP6 VEID inh, NSD2 HMT inh) | NS3 helicase cf 61 | DNA FID counter inactive
O=C1NC(Cc2ccc(O)cc2)c2nc3ccc(Br)cc3c(=O)n2-c2cc3ccccc3cc21 (stereo not drawn)	none (no result: HCV NS3 hel inh, NSD2 HMT inh)
CCOC(=O)c1c(NC(=O)C2C3CCC(O3)C2C(=O)O)sc2c1CCC(CC)C2 (stereo not drawn)	none
